Reference: ChEMBL document CHEMBL1149466, “Synthesis and pharmacochemical study of novel polyfunctional molecules combining anti-inflammatory, antioxidant, and hypocholesterolemic properties” (Bioorg Med Chem Lett, 2006)
Calls of active or inactive are those of the source. The calls are words filed in the database; no cut-off is given here.

Columns and labels:
[1] = test system: Radical scavenging activity; experiment: Inhibition of lipid peroxidation of rat hepatic microsomal membrane lipids at 1 mM; details: Liver
Rattus norvegicus [2] = experiment: Gastrointestinal toxicity in rat at 84 umol/kg, sc; assay type: organism-based; details: in vivo
Summary of the method: (§1)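 Female rats dosed sc once daily for four days. Mortality, perforating GI ulcer incidence, melena defecation and body weight loss recorded 24 h after last dose.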

[3] = test system: Radical scavenging activity; experiment: DPPH radical scavenging activity at 0.05 mM; assay type: functional
Summary of the method: (§2)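 Radical scavenging measured as % interaction with stable free radical DPPH (0.2 mM) after 30 min incubation, compounds at 0.2, 0.1 and 0.05 mM.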

Rattus norvegicus [4] = experiment: Inhibition of arthritis in rat at 300-600 umol/kg, id; assay type: functional
Summary of the method: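 Arthritis induced in rats by id injection of complete Freund's adjuvant; compounds dosed 300-600 µmol/kg for 14 days, arthritic score assessed day 15 post adjuvant, % inhibition versus controls; mean of 4-6 rats, Student's t test.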

[5] = target: T1, Seed linoleate 13S-lipoxygenase-1 (Glycine max, UniProt P08170); experiment: Inhibition of soybean lipoxygenase; assay type: functional
T1 sequence (P08170 whole entry): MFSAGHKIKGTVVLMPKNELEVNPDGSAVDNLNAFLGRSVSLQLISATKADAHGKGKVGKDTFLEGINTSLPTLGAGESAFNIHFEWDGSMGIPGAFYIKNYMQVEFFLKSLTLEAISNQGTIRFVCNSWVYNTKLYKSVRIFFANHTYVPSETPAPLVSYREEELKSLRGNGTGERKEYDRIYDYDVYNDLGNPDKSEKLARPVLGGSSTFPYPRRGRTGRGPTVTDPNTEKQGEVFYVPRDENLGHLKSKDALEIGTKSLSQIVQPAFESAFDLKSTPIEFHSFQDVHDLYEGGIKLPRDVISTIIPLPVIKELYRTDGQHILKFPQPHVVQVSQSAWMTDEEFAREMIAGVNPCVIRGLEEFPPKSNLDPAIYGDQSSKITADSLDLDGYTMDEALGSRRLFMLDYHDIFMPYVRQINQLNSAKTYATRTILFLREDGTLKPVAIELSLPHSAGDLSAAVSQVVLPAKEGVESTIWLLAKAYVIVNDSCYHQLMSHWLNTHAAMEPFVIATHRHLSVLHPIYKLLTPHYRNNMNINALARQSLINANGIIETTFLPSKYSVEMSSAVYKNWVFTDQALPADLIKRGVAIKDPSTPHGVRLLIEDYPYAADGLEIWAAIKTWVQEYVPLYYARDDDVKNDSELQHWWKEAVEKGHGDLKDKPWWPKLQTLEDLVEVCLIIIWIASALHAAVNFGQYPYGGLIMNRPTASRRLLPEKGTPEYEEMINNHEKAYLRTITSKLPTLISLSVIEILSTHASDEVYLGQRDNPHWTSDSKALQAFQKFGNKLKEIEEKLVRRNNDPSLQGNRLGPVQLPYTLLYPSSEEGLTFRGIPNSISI
Summary of the method: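 Soybean lipoxygenase, 220 U/ml, with sodium linoleate (100 μM) substrate, pH 9, 28 °C, 5 min; IC50 determined.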

Rattus norvegicus [6] = experiment: Increase in paw weight in Fischer rats at 300 umol/kg, ip; assay type: functional
Summary of the method: (§3)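 Carrageenan paw edema in rats; compounds given ip at 300 µmol/kg. Read-out % paw weight increase versus controls, converted to % edema inhibition; mean of 4-9 rats from two independent experiments, Student's t test.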

Rattus norvegicus [7] = experiment: Decrease in LDL cholesterol level in rat at 200 umol/kg, ip; design: scale not given: the % may be the effect or the level left; details: route intraperitoneal
Rattus norvegicus [8] = experiment: Decrease in triglyceride level in rat at 200 umol/kg, ip; design: scale not given: the % may be the effect or the level left; details: route intraperitoneal
Rattus norvegicus [9] = experiment: Decrease in total cholesterol level in rat at 200 umol/kg, ip; design: scale not given: the % may be the effect or the level left; details: route intraperitoneal
[10] = test system: Radical scavenging activity; experiment: DPPH radical scavenging activity at 0.2 mM; assay type: functional
Summary of the method: as §2

[11] = test system: Radical scavenging activity; experiment: DPPH radical scavenging activity at 0.1 mM; assay type: functional
Summary of the method: as §2

[12] = test system: Radical scavenging activity; experiment: Inhibition of lipid peroxidation of rat hepatic microsomal membrane lipids; assay type: functional, Liver
Rattus norvegicus [13] = experiment: Anti-inflammatory activity against paw edema induced by carrageenan in fischer rat at 300 umol/kg, ip; assay type: functional
Summary of the method: as §3

Rattus norvegicus [14] = experiment: Decrease in triglyceride level in rat at 56 umol/kg, ip; design: scale not given: the % may be the effect or the level left; details: route intraperitoneal
Rattus norvegicus [15] = experiment: Decrease in LDL cholesterol level in rat at 56 umol/kg, ip; design: scale not given: the % may be the effect or the level left; details: route intraperitoneal
Rattus norvegicus [16] = experiment: Decrease in total cholesterol level in rat at 56 umol/kg, ip; design: scale not given: the % may be the effect or the level left; details: route intraperitoneal
Rattus norvegicus [17] = experiment: Gastrointestinal toxicity in rat at 1350 umol/kg, sc; assay type: organism-based; details: in vivo
Summary of the method: as §1

SMILES: NCCS
- inhibition [1]: 37%

SMILES: CCOC(=O)C(CS)NC(=O)C1CCCN1C(=O)Cc1c(C)n(C(=O)c2ccc(Cl)cc2)c2ccc(OC)cc12 (stereo unspecified)
- Activity (Rattus norvegicus [2]): Non-toxic
- Activity [3]: 31.1%
- Inhibition (Rattus norvegicus [4]): 77.4%
- IC50 [5]: 200 µM
- Activity (Rattus norvegicus [6]): 50.1%
- Activity (Rattus norvegicus [7]): 48.4%
- Activity (Rattus norvegicus [8]): 55.7%
- Activity (Rattus norvegicus [9]): 78%
- Activity [10]: 69.7%
- Activity [11]: 44.2%
- IC50 [12]: 390 µM
- inhibition in vivo at 300 µmol/kg (Rattus norvegicus [13]): 14.3%

SMILES: COc1ccc2c(c1)c(CC(=O)O)c(C)n2C(=O)c1ccc(Cl)cc1 [INDOMETHACIN]
- Activity (Rattus norvegicus [2]): Toxic
- Activity (Rattus norvegicus [6]): 27%
- inhibition in vivo at 300 µmol/kg (Rattus norvegicus [13]): 53.9%

SMILES: CCOC(=O)C(CS)NC(=O)C1CCCN1C(=O)C(C)c1ccc2cc(OC)ccc2c1 (stereo unspecified)
- Activity (Rattus norvegicus [14]): 68.7%
- Activity [3]: 32.1%
- Activity (Rattus norvegicus [15]): 55%
- Inhibition (Rattus norvegicus [4]): 100%
- IC50 [5]: 48 µM
- Activity (Rattus norvegicus [16]): 58%
- Activity (Rattus norvegicus [17]): Non-toxic
- Activity (Rattus norvegicus [6]): 44.6%
- Activity [10]: 86.3%
- Activity [11]: 61.9%
- IC50 [12]: 320 µM
- inhibition in vivo at 300 µmol/kg (Rattus norvegicus [13]): 23.7%

SMILES: CCOC(=O)[C@@H](N)CS
- inhibition [1]: 49%

SMILES: COc1ccc2cc(C(C)C(=O)N3CC(O)CC3C(=O)NCCS)ccc2c1 (stereo unspecified)
- Activity [3]: 21.3%
- Activity (Rattus norvegicus [6]): 44.4%
- Activity [10]: 56.2%
- Activity [11]: 36.5%
- inhibition in vivo at 300 µmol/kg (Rattus norvegicus [13]): 24.1%

SMILES: COc1ccc2cc([C@H](C)C(=O)O)ccc2c1 [NAPROXEN]
- Activity (Rattus norvegicus [17]): Toxic
- Activity (Rattus norvegicus [6]): 28.7%
- inhibition in vivo at 300 µmol/kg (Rattus norvegicus [13]): 51%

SMILES: CCOC(=O)C(CS)NC(=O)C1CCCCN1C(=O)C(C)c1ccc2cc(OC)ccc2c1 (stereo unspecified)
- Activity (Rattus norvegicus [14]): 21.3%
- Activity [3]: 23.5%
- Activity (Rattus norvegicus [15]): 52%
- Activity (Rattus norvegicus [16]): 40%
- Activity (Rattus norvegicus [6]): 34.9%
- Activity [10]: 76.7%
- Activity [11]: 46%
- IC50 [12]: 122 µM
- inhibition in vivo at 300 µmol/kg (Rattus norvegicus [13]): 50.7%

SMILES: COc1ccc2cc(C(C)C(=O)N3CCCC3C(=O)NCCS)ccc2c1 (stereo unspecified)
- Activity [3]: 28.8%
- Inhibition (Rattus norvegicus [4]): 51.6%
- IC50 [5]: 35 µM
- Activity (Rattus norvegicus [17]): Non-toxic
- Activity (Rattus norvegicus [6]): 42.9%
- Activity [10]: 78.9%
- Activity [11]: 56.3%
- inhibition in vivo at 300 µmol/kg (Rattus norvegicus [13]): 26.7%

SMILES: COc1ccc2c(c1)c(CC(=O)N1CCCC1C(=O)NCCS)c(C)n2C(=O)c1ccc(Cl)cc1 (stereo unspecified)
- Activity (Rattus norvegicus [2]): Non-toxic
- Activity [3]: inactive
- Inhibition (Rattus norvegicus [4]): 50.8%
- Activity (Rattus norvegicus [6]): 48.5%
- Activity [10]: inactive
- Activity [11]: inactive
- inhibition in vivo at 300 µmol/kg (Rattus norvegicus [13]): 17%
